From ChEMBL document CHEMBL4364301 (Eur J Med Chem, 2019)

Experiments:
Format in all cases: functional
LNCaP [1] = test: Antiproliferative activity against human LNCAP cells assessed as T/C value at 1 x 10^1 uM incubated for 96 hrs by propidium iodide based 2D monolayer assay
Outline: (§1)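 Cells were kept in RPMI 1640 with 25 mM HEPES, 10% FCS and gentamicin at 37 °C under 5% CO2, and plated at 4,000-20,000 cells/well. After 24 h recovery, compound in medium or medium alone (control wells) was added at 10 half-log concentrations from 0.0032 to 100 µM, in triplicate, with at most 0.3% DMSO. After 96 h, wells were PBS-washed, stained with 7 µg/ml PI and 0.1% Triton X-100, and fluorescence read at 530/620 nm. IC50 came from a 4-parameter fit, geometric mean.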

CWR22R [2] = test: Antiproliferative activity against human 22Rv1 cells assessed as T/C value at 1 x 10^1 uM incubated for 96 hrs by propidium iodide based 2D monolayer assay; outline: as §1
DU-145 [3] = test: Antiproliferative activity against human DU145 cells assessed as T/C value at 1 x 10^-2 uM incubated for 96 hrs by propidium iodide based 2D monolayer assay
Outline: as §1, with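 “After” for “Cells were kept in RPMI 1640 with 25 mM HEPES, 10% FCS and gentamicin at 37 °C under 5% CO2, and plated at 4,000-20,000 cells/well. After”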

CWR22R [4] = test: Antiproliferative activity against human 22Rv1 cells assessed as reduction in cell growth incubated for 96 hrs by propidium iodide based 2D monolayer assay; conditions: 22Rv1, 96 h
Outline: as §1, with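 “After” for “Cells were kept in RPMI 1640 with 25 mM HEPES, 10% FCS and gentamicin at 37 °C under 5% CO2, and plated at 4,000-20,000 cells/well. After”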

CWR22R [5] = test: Antiproliferative activity against human 22Rv1 cells assessed as T/C value at 1 x 10^2 uM incubated for 96 hrs by propidium iodide based 2D monolayer assay; outline: as §1
DU-145 [6] = test: Antiproliferative activity against human DU145 cells assessed as T/C value at 1 x 10^-1 uM incubated for 96 hrs by propidium iodide based 2D monolayer assay
Outline: as §1, with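 “After” for “Cells were kept in RPMI 1640 with 25 mM HEPES, 10% FCS and gentamicin at 37 °C under 5% CO2, and plated at 4,000-20,000 cells/well. After”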

VCaP [7] = test: Antiproliferative activity against human VCaP cells assessed as T/C value at 3.2 x 10^-1 uM incubated for 96 hrs by propidium iodide based 2D monolayer assay
Outline: (§2)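 VCaP cells in RPMI 1640 with 10% FCS at 37 °C, 5% CO2, seeded 4,000–20,000 cells/well and left 24 h before dosing. Compounds from DMSO stocks were diluted in half-log steps in medium, 10 concentrations 0.0032–100 μM, triplicate wells, max 0.3% DMSO. After 96 h, cells were washed, stained with 7 μg/ml propidium iodide plus 0.1% Triton X-100 for 1–2 h at room temperature, and fluorescence read at ex 530/em 620 nm.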

CWR22R [8] = test: Antiproliferative activity against human 22Rv1 cells assessed as T/C value at 1 x 10^-2 uM incubated for 96 hrs by propidium iodide based 2D monolayer assay; outline: as §1
VCaP [9] = test: Antiproliferative activity against human VCaP cells assessed as reduction in cell growth incubated for 96 hrs by propidium iodide based 2D monolayer assay; outline: as §2
DU-145 [10] = test: Antiproliferative activity against human DU145 cells assessed as T/C value at 1 x 10^1 uM incubated for 96 hrs by propidium iodide based 2D monolayer assay
Outline: as §1, with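 “After” for “Cells were kept in RPMI 1640 with 25 mM HEPES, 10% FCS and gentamicin at 37 °C under 5% CO2, and plated at 4,000-20,000 cells/well. After”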

DU-145 [11] = test: Antiproliferative activity against human DU145 cells assessed as T/C value at 1 uM incubated for 96 hrs by propidium iodide based 2D monolayer assay
Outline: as §1, with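 “After” for “Cells were kept in RPMI 1640 with 25 mM HEPES, 10% FCS and gentamicin at 37 °C under 5% CO2, and plated at 4,000-20,000 cells/well. After”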

CWR22R [12] = test: Antiproliferative activity against human 22Rv1 cells assessed as T/C value at 3.2 uM incubated for 96 hrs by propidium iodide based 2D monolayer assay; outline: as §1
CWR22R [13] = test: Antiproliferative activity against human 22Rv1 cells assessed as T/C value at 3.2 x 10^1 uM incubated for 96 hrs by propidium iodide based 2D monolayer assay; outline: as §1
DU-145 [14] = test: Antiproliferative activity against human DU145 cells assessed as T/C value at 3.2 x 10^-1 uM incubated for 96 hrs by propidium iodide based 2D monolayer assay
Outline: as §1, with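 “After” for “Cells were kept in RPMI 1640 with 25 mM HEPES, 10% FCS and gentamicin at 37 °C under 5% CO2, and plated at 4,000-20,000 cells/well. After”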

CWR22R [15] = test: Antiproliferative activity against human 22Rv1 cells assessed as T/C value at 1 uM incubated for 96 hrs by propidium iodide based 2D monolayer assay; outline: as §1
VCaP [16] = test: Antiproliferative activity against human VCaP cells assessed as T/C value at 1 uM incubated for 96 hrs by propidium iodide based 2D monolayer assay; outline: as §1
LNCaP [17] = test: Antiproliferative activity against human LNCAP cells assessed as T/C value at 3.2 x 10^-1 uM incubated for 96 hrs by propidium iodide based 2D monolayer assay; outline: as §1
VCaP [18] = test: Antiproliferative activity against human VCaP cells assessed as T/C value at 3.2 uM incubated for 96 hrs by propidium iodide based 2D monolayer assay; outline: as §1
DU-145 [19] = test: Antiproliferative activity against human DU145 cells assessed as T/C value at 3.2 x 10^1 uM incubated for 96 hrs by propidium iodide based 2D monolayer assay; outline: as §1
VCaP [20] = test: Antiproliferative activity against human VCaP cells assessed as T/C value at 1 x 10^-2 uM incubated for 96 hrs by propidium iodide based 2D monolayer assay; outline: as §1
LNCaP [21] = test: Antiproliferative activity against human LNCAP cells assessed as T/C value at 3.2 x 10^-2 uM incubated for 96 hrs by propidium iodide based 2D monolayer assay; outline: as §1
CWR22R [22] = test: Antiproliferative activity against human 22Rv1 cells assessed as T/C value at 3.2 x 10^-2 uM incubated for 96 hrs by propidium iodide based 2D monolayer assay; outline: as §1
VCaP [23] = test: Antiproliferative activity against human VCaP cells assessed as T/C value at 1 x 10^1 uM incubated for 96 hrs by propidium iodide based 2D monolayer assay; outline: as §1
DU-145 [24] = test: Antiproliferative activity against human DU145 cells assessed as T/C value at 3.2 x 10^-3 uM incubated for 96 hrs by propidium iodide based 2D monolayer assay
Outline: as §1, with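 “After” for “Cells were kept in RPMI 1640 with 25 mM HEPES, 10% FCS and gentamicin at 37 °C under 5% CO2, and plated at 4,000-20,000 cells/well. After”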

LNCaP [25] = test: Antiproliferative activity against human LNCAP cells assessed as T/C value at 3.2 x 10^1 uM incubated for 96 hrs by propidium iodide based 2D monolayer assay; outline: as §1
VCaP [26] = test: Antiproliferative activity against human VCaP cells assessed as T/C value at 3.2 x 10^-2 uM incubated for 96 hrs by propidium iodide based 2D monolayer assay; outline: as §2
CWR22R [27] = test: Antiproliferative activity against human 22Rv1 cells assessed as T/C value at 1 x 10^-1 uM incubated for 96 hrs by propidium iodide based 2D monolayer assay; outline: as §1
DU-145 [28] = test: Antiproliferative activity against human DU145 cells assessed as reduction in cell growth incubated for 96 hrs by propidium iodide based 2D monolayer assay; conditions: DU-145, 96 h
Outline: as §1, with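 “After” for “Cells were kept in RPMI 1640 with 25 mM HEPES, 10% FCS and gentamicin at 37 °C under 5% CO2, and plated at 4,000-20,000 cells/well. After”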

CWR22R [29] = test: Antiproliferative activity against human 22Rv1 cells assessed as T/C value at 3.2 x 10^-1 uM incubated for 96 hrs by propidium iodide based 2D monolayer assay; outline: as §1
DU-145 [30] = test: Antiproliferative activity against human DU145 cells assessed as T/C value at 3.2 uM incubated for 96 hrs by propidium iodide based 2D monolayer assay; outline: as §1
DU-145 [31] = test: Antiproliferative activity against human DU145 cells assessed as T/C value at 3.2 x 10^-2 uM incubated for 96 hrs by propidium iodide based 2D monolayer assay
Outline: as §1, with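 “After” for “Cells were kept in RPMI 1640 with 25 mM HEPES, 10% FCS and gentamicin at 37 °C under 5% CO2, and plated at 4,000-20,000 cells/well. After”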

SMILES	T/C (LNCaP [1])	T/C (CWR22R [2])	T/C (DU-145 [3])	IC50 (CWR22R [4]) [µM]	T/C (CWR22R [5])	T/C (DU-145 [6])	T/C (VCaP [7])	T/C (CWR22R [8])	IC50 (VCaP [9]) [µM]	T/C (DU-145 [10])	T/C (DU-145 [11])	T/C (CWR22R [12])	T/C (CWR22R [13])	T/C (DU-145 [14])	T/C (CWR22R [15])	T/C (VCaP [16])	T/C (LNCaP [17])	T/C (VCaP [18])	T/C (DU-145 [19]) [%]	T/C (VCaP [20])	other results
CC(O)(COc1cccc(S(F)(F)(F)(F)F)c1)C(=O)Nc1ccc([N+](=O)[O-])c(C(F)(F)F)c1 (racemic)	1 - 3%	13 - 14%	115 - 122%	5.4	2 - 3%	118 - 124%	94 - 113%	100 - 106%	5.3	9 - 16%	122 - 125%	62 - 92%	2%	121 - 129%	101 - 109%	94 - 108%	100 - 103%	81 - 87%	1	97 - 108%	IC70 (CWR22R [4]): 5.77 to 6.98 µM; IC70 (VCaP [9]): 7.82 to 8.69 µM; T/C (LNCaP [21]): 92 - 95%; T/C (CWR22R [22]): 108 - 110%; T/C (VCaP [23]): 22%; T/C (DU-145 [24]): 111 - 116%; T/C (LNCaP [25]): -1%; T/C (VCaP [26]): 86 - 107%; T/C (CWR22R [27]): 106 - 110%; IC50 (DU-145 [28]): 7.4 µM; IC70 (DU-145 [28]): 7.24 to 8.54 µM; T/C (CWR22R [29]): 107 - 111%; T/C (DU-145 [30]): 116%; T/C (DU-145 [31]): 116 - 124%
CC(O)(COc1cc(C(F)(F)F)cc(C(F)(F)F)c1)C(=O)Nc1ccc(S(F)(F)(F)(F)F)cc1 (racemic)	6%	16%	103%	7	4%	109%	87%	99%	2.6	15%	118%	103%	8%	113%	108%	88%	93%	37%	5	95%	IC70 (CWR22R [4]): 8.27 µM; IC70 (VCaP [9]): 4.53 µM; T/C (LNCaP [21]): 100%; T/C (CWR22R [22]): 99%; T/C (VCaP [23]): 23%; T/C (DU-145 [24]): 102%; T/C (LNCaP [25]): 2%; T/C (VCaP [26]): 95%; T/C (CWR22R [27]): 104%; IC50 (DU-145 [28]): 8.6 µM; IC70 (DU-145 [28]): 9.21 µM; T/C (CWR22R [29]): 109%; T/C (DU-145 [30]): 117%; T/C (DU-145 [31]): 105%
CC(O)(COc1ccccc1C(F)(F)F)C(=O)Nc1ccc(S(F)(F)(F)(F)F)cc1 (racemic)	1 - 2%	1 - 6%	103 - 119%	1.4	1 - 2%	108 - 127%	73 - 91%	99 - 104%	3.1	1 - 20%	88 - 127%	2 - 9%	1 - 3%	107 - 132%	9 - 81%	58 - 85%	83 - 84%	19 - 45%	4	87 - 102%	T/C (LNCaP [21]): 88 - 94%; T/C (CWR22R [22]): 100 - 108%; T/C (VCaP [23]): 11 - 28%; T/C (DU-145 [24]): 102 - 112%; T/C (LNCaP [25]): 1%; T/C (VCaP [26]): 87 - 93%; T/C (CWR22R [27]): 93 - 107%; IC50 (DU-145 [28]): 7.1 µM; T/C (CWR22R [29]): 69 - 110%; T/C (DU-145 [30]): 15 - 117%; T/C (DU-145 [31]): 108 - 125%
